pEC50: −log10 of the molar value. Calls of active or inactive are those of the source. The calls are words filed in the database; no cut-off is given here.
Experiments:
HT-29 [1] = assay: Anti-necroptotic activity in human HT-29 cells assessed as inhibition of TNFalpha/cycloheximide/Z-VAD-fmk (TCZ)-induced necroptosis by measuring increase in cell viability measured after 16 hrs by celltiter-glo luminescent cell viability assay; type: functional, cell-based
[2] = target: T1, Heat shock protein HSP90 (Homo sapiens) (UniProt P07900+P08238); assay: Inhibition of HSP90 in TNFalpha/SM-164/Z-VAD-fmk (TSZ)-induced human HT-29 cells assessed as increase in HSP70 expression at 10 uM by Western blot analysis; type: cell-based; conditions: time 0.5-6 hrs
HT-29 [3] = assay: Protection against TNFalpha/SM-164 (TS)-induced apoptosis in human HT-29 cells assessed as increase in cell viability at 0.5 to 10 uM measured after 20 hrs by celltiter-glo luminescent cell viability assay; type: functional, cell-based; conditions: dose 0.5-10 µM
Outline: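 HT-29 cells exposed to agent across concentrations, then TNF-α and Smac mimetic (TS) for 20 h. CellTiter-Glo viability, mean ± S.D. of three independent experiments.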

HT-29 [4] = assay: Anti-necroptotic activity in human HT-29 cells assessed as inhibition of TNFalpha/SM-164/Z-VAD-fmk (TSZ)-induced necroptosis by measuring increase in cell viability measured after 12 hrs by celltiter-glo luminescent cell viability assay; type: functional, cell-based
Outline: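 HT-29 cells pretreated with test agent across a concentration range, then TNF-α (20 ng/mL), Smac mimetic (10 nM) and z-VAD-fmk (20 μM) for 12–16 h. CellTiter-Glo viability. EC50 ± SD from at least three independent experiments.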

Rattus norvegicus [5] = assay: Neuroprotective activity in middle cerebral artery occlusion-induced Sprague-Dawley rat model of ischemia-reperfusion injury assessed as neurological deficit score at 100 mg/kg (reference value: 3.71 +/- 0.45); type: functional
HT-29 [6] = assay: Anti-necroptotic activity in human HT-29 cells assessed as inhibition of TNFalpha/SM-164/Z-VAD-fmk (TSZ)-induced necroptosis by measuring increase in cell viability at 10 uM measured after 12 hrs in presence of RIPK3 inhibitor SZM630 by celltiter-glo luminescent cell viability assay; type: functional, cell-based
Outline: (§1)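 HT-29 cells exposed to test agent combined with a second necroptosis inhibitor, then stimulated with TSZ for 12 h to assess synergy. Viability read by CellTiter-Glo luminescence.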

Mus musculus = assay: Protection against TNFalpha-induced C57BL/6J mouse model of systemic inflammatory response syndrome assessed as reduction in hypothermia at 10 to 20 mg/kg, ig administered via gavage 2 hrs prior to TNFalpha stimulation and measured after 10 to 60 mins by electric thermometric method; type: functional, organism-based; conditions: dose 10-20 mg/kg, time 2-3 hrs
Outline: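 Female C57BL/6J mice, fasted, n=11 per group. Agent at 10 or 20 mg/kg in 0.5% CMC-Na by gavage 2 h before i.v. mTNF-α (250 µg/kg). z-VAD-fmk i.p. 200 µg at −15 min and 75 µg at +1 h. Body temperature tracked, mean ± S.E.M.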

HT-29 [7] = assay: Anti-necroptotic activity in human HT-29 cells assessed as inhibition of TNFalpha/SM-164/Z-VAD-fmk (TSZ)-induced necroptosis by measuring increase in cell viability at 10 uM measured after 12 hrs in presence of RIPK1/3 inhibitor TAK632 by celltiter-glo luminescent cell viability assay; type: functional, cell-based; outline: as §1
HT-29 [8] = assay: Anti-necroptotic activity in human HT-29 cells assessed as inhibition of TNFalpha/SM-164/Z-VAD-fmk (TSZ)-induced necroptosis by measuring increase in cell viability at 10 uM measured after 12 hrs in presence of MLKL inhibitor NSA by celltiter-glo luminescent cell viability assay; type: functional, cell-based; outline: as §1
HT-29 [9] = assay: Anti-necroptotic activity in human HT-29 cells assessed as inhibition of TNFalpha/SM-164/Z-VAD-fmk (TSZ)-induced necroptosis by measuring increase in cell viability at 10 uM measured after 12 hrs in presence of RIPK1 inhibitor Nec-1 by celltiter-glo luminescent cell viability assay; type: functional, cell-based; outline: as §1
[10] = target: T1, Heat shock protein HSP90 (Homo sapiens); assay: Inhibition of HSP90 in TNFalpha/SM-164/Z-VAD-fmk (TSZ)-induced human HT-29 cells assessed as reduction in EGFR expression at 10 uM by Western blot analysis; type: cell-based; conditions: time 0.5-6 hrs
[11] = target: T1, Heat shock protein HSP90 (Homo sapiens); assay: Inhibition of HSP90 in TNFalpha/SM-164/Z-VAD-fmk (TSZ)-induced human HT-29 cells assessed as reduction in RIPK3 expression at 10 uM preincubated for 30 mins followed by TSZ stimulation and measured after 2 to 6 hrs by Western blot analysis; type: cell-based; conditions: time 2-6.5 hrs
Outline: (§2)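 HT-29 cells pretreated 30 min with agent (10 μM), then TSZ for the indicated times. Lysed in RIPA with protease and phosphatase inhibitors, BCA quantified. 30 μg protein run on SDS-PAGE and blotted to PVDF. Blocked in 5% BSA, primary antibodies 1:1000 overnight at 4 °C, secondary 1:8000 for 1 h at room temperature.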

[12] = target: T1, Heat shock protein HSP90 (Homo sapiens); assay: Inhibition of HSP90 in TNFalpha/SM-164/Z-VAD-fmk (TSZ)-induced human HT-29 cells assessed as reduction in MLKL expression at 10 uM preincubated for 30 mins followed by TSZ stimulation and measured after 2 to 6 hrs by Western blot analysis; type: cell-based; conditions: time 2-6.5 hrs; outline: as §2
[13] = target: T1, Heat shock protein HSP90 (Homo sapiens); assay: Inhibition of HSP90 in TNFalpha/SM-164/Z-VAD-fmk (TSZ)-induced human HT-29 cells assessed as reduction in RIPK1 expression at 10 uM preincubated for 30 mins followed by TSZ stimulation and measured after 2 to 6 hrs by Western blot analysis; type: cell-based; conditions: time 2-6.5 hrs; outline: as §2
HT-29 [14] = assay: Protection against TNFalpha/cycloheximide (TC)-induced apoptosis in human HT-29 cells assessed as increase in cell viability at 0.25 to 5 uM measured after 24 hrs by celltiter-glo luminescent cell viability assay; type: functional, cell-based; conditions: dose 0.25-5 µM
Outline: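 HT-29 cells treated with agent across concentrations, then TNF-α and cycloheximide (TC) for 24 h. CellTiter-Glo luminescent viability, mean ± S.D. from three independent experiments.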

L929 = assay: Anti-necroptotic activity in mouse L929 cells assessed as inhibition of TNFalpha/Z-VAD-fmk (TZ)-induced necroptosis by measuring increase in cell viability measured after 12 hrs by celltiter-glo luminescent cell viability assay; type: functional, cell-based
Outline: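 Mouse L929 fibroblasts pretreated with test agent, then mouse TNF-α (20 ng/mL) plus z-VAD-fmk (20 μM). Incubation stated as 4 h in table footnote and 12 h in figure legend. CellTiter-Glo viability. EC50 ± SD from at least three independent repeats.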

Rattus norvegicus [15] = assay: Neuroprotective activity in middle cerebral artery occlusion-induced Sprague-Dawley rat model of ischemia-reperfusion injury assessed as reversal of pathological change at 100 mg/kg by H and E staining based analysis; type: functional, organism-based
Outline: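 Rats underwent 2 h MCA filament occlusion, then 24 h reperfusion, agent at 100 mg/kg. Animals perfused with saline and 4% paraformaldehyde. Brains paraffin-embedded and cut into 5 μm coronal sections. Hippocampus and cortex assessed by HE staining.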

**Q.** For `CC1(C)CC[C@]2(C(=O)n3cnc(-c4cccnc4)c3)CC[C@]3(C)[C@H](C(=O)C=C4[C@@]5(C)C=C(C#N)C(=O)C(C)(C)[C@@H]5CC[C@]43C)[C@@H]2C1`, which inhibition (HT-29 [1]) is on record?
**A.** Dose-dependent effect

**Q.** And the inhibition [2]?
**A.** Dose-dependent effect

**Q.** What about the Activity (HT-29 [3]) of the same compound?
**A.** Active

**Q.** What about the inhibition (HT-29 [4]) of the same compound?
**A.** Dose-dependent effect

**Q.** And the pEC50 (HT-29 [4]; HT-29, 12 h)?
**A.** 6.51

**Q.** What about the Activity (Rattus norvegicus [5]) of the same compound?
**A.** 2.72

**Q.** What about the inhibition (HT-29 [6]) of the same compound?
**A.** Active

**Q.** And the Activity (Mus musculus)?
**A.** Active

**Q.** What about the inhibition (HT-29 [7]) of the same compound?
**A.** Active

**Q.** What about the inhibition (HT-29 [8]) of the same compound?
**A.** Active

**Q.** What about the inhibition (HT-29 [9]) of the same compound?
**A.** Active

**Q.** What about the inhibition [10] of the same compound?
**A.** Dose-dependent effect

**Q.** And the inhibition [11]?
**A.** Active

**Q.** What about the inhibition [12] of the same compound?
**A.** Active

**Q.** What about the inhibition [13] of the same compound?
**A.** Active

**Q.** What about the Activity (HT-29 [14]) of the same compound?
**A.** Active

**Q.** And the inhibition (L929)?
**A.** Dose-dependent effect

**Q.** What about the pEC50 (L929; L929, 12 h) of the same compound?
**A.** 6.07

**Q.** What about the Activity (Rattus norvegicus [15]) of the same compound?
**A.** Active

From ChEMBL document CHEMBL4732104, “Discovery of bardoxolone derivatives as novel orally active necroptosis inhibitors” (Eur J Med Chem, 2021)
